For three compounds, Activity and Stability results are on record in ChEMBL document CHEMBL3228020, “Improved antitumor effects in 3'-branched homologues of 2'-deoxythioguanosine. Synthesis and evaluation of thioguanine nucleosides of 2,3-dideoxy-3-(hydroxymethyl)-D-erythro-pentofuranose” (J Med Chem, 1979).

Structures are written as SMILES. Calls of active or inactive are those of the source. The rule behind the calls is not given here.

For series [1], the species on record is Mus musculus. Put plainly: Acid-soluble DNA incorporation in mouse Mecca lymphosarcoma ascite tumor allografted in AKD2F1 mouse assessed as snake venome 5'-nucleotidase-mediated nucleotide hydrolysis at 2.6 umol after 2 hrs. It is filed as functional. Further details: scale not given: the % may be the effect or the level left. A digest of the protocol:
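Female AKD2F1 mice bearing 4-day Mecca lymphosarcoma ascites were used in groups of three. Aliquots of the acid-soluble fraction were digested with crude Crotalus adamanteus venom (phosphodiesterase plus 5'-nucleotidase) for 2 h at 37 °C.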

For series [2], the species on record is Mus musculus. Put plainly: Acid-insoluble DNA incorporation in mouse Mecca lymphosarcoma ascite tumor allografted in AKD2F1 mouse assessed as detection of [35S] in nucleotide at 2.6 umol after 4 hrs by scintillation counting analysis. It is filed as functional. The method, boiled down:
(§1)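 Female AKD2F1 mice (groups of 3) bearing 4-day Mecca lymphosarcoma ascites tumors; 2.6 μmol [35S]nucleoside ip, repeated after 2 h; peritoneal cells washed out 2 h later. Acid-insoluble nucleic acid extracted in 10% NaCl at 100 °C, RNA removed by alkali; DNA digested with DNase I then phosphodiesterase I at 37 °C; paper chromatography, spots counted by scintillation.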

The species named for series [3] is Mus musculus. Put plainly: Acid-soluble DNA incorporation in mouse Mecca lymphosarcoma ascite tumor allografted in AKD2F1 mouse assessed as detection of [35S] in nucleoside per mg of DNA at 2.6 umol after 4 hrs by scintillation counting analysis. It is filed as functional. The method, boiled down: (§2)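 Same mouse dosing as the DNA study: 2.6 μmol [35S]nucleoside ip twice, 2 h apart, to AKD2F1 mice carrying Mecca lymphosarcoma ascites; cells harvested 2 h after the second dose. Acid-soluble fraction chromatographed on paper in 5% KH2PO4 with mercaptoethanol; nucleoside and nucleotide spots scintillation-counted, expressed per mg DNA.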

The species named for series [4] is Mus musculus. Briefly: Acid-insoluble DNA incorporation in mouse Mecca lymphosarcoma ascite tumor allografted in AKD2F1 mouse assessed as detection of [35S] in nucleoside at 2.6 umol after 4 hrs by scintillation counting analysis. Type of series: functional. A digest of the protocol:
as §1

Series [5] is filed under the species Mus musculus. Briefly: Acid-soluble DNA incorporation in mouse Mecca lymphosarcoma ascite tumor allografted in AKD2F1 mouse assessed as wheat germ 3'-nucleotidase-mediated nucleotide hydrolysis at 2.6 umol after 1 hr. Further details: scale not given: the % may be the effect or the level left. It is filed as functional. A digest of the protocol:
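Acid-soluble fraction from mice dosed ip with 2.6 μmol [35S]nucleoside twice, 2 h apart. Aliquot treated with nucleotidase-free phosphodiesterase (pH 8.6, 1 h, 37 °C), then wheat germ 3'-nucleotidase (4 units, pH 5, 1 h, 37 °C); separated by paper chromatography and counted.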

The subject of series [6] is WIL2. Briefly: Stability in human WIL2 cells assessed as formation of thioguanine. It is filed as ADME, cell-based. A digest of the protocol:
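WI-L2 cells incubated with labeled nucleoside; [35S]thioguanine formed was measured.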

Series [7] can be described thus: Stability in RPMI 1640 after 24 hrs in presence of 10% fetal calf serum. The note with it: cattle. It is filed as physicochemical. A digest of the protocol:
(§3)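 Nucleosides incubated without cells in RPMI 1640 containing 10% fetal calf serum or 10% dialyzed horse serum, 20 min or 24 h; cleavage to thioguanine monitored.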

Series [8] relates to Mus musculus. Put plainly: Acid-insoluble DNA incorporation in mouse Mecca lymphosarcoma ascite tumor allografted in AKD2F1 mouse assessed per mg of DNA at 2.6 umol, ip after 4 hrs by scintillation counting analysis. Type of series: functional. A digest of the protocol: as §1
Series [9] is described as follows: Stability in RPMI 1640 assessed as formation of thioguanine after 24 hrs in presence of 10% dialyzed horse serum. It is filed as physicochemical. A digest of the protocol:
as §3

Series [10] has as its system WIL2. Put plainly: Antiproliferative activity against human WIL2 cells assessed as decrease in cell number at 100 to 300 uM measured every 24 hrs by electronic particle counting analysis in presence of 10% dialyzed horse serum. Type of series: functional, cell-based. The method, boiled down: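 WI-L2 cells in RPMI 1640 + 10% dialyzed horse serum with penicillin/streptomycin; log-phase cells (2×10^5/mL) mixed 1:1 with double-strength drug medium at several concentrations, duplicate cultures, counted every 24 h by electronic particle counter.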

The species named for series [11] is Mus musculus. Put plainly: Acid-soluble DNA incorporation in mouse Mecca lymphosarcoma ascite tumor allografted in AKD2F1 mouse assessed as detection of [35S] in nucleotide per mg of DNA at 2.6 umol after 4 hrs by scintillation counting analysis. Type of series: functional. The method, boiled down:
as §2

Series [12] in a line: Stability in RPMI 1640 after 20 mins in presence of 10% fetal calf serum. It is filed as physicochemical. The conditions noted are these: cattle. A digest of the protocol: as §3

As to `Nc1nc2c(ncn2[C@@H]2C[C@H](CO)[C@@H](CO)O2)c(=S)[nH]1`, the Activity in the series filed under Mus musculus [1] was 95.2%; in the series listed under Mus musculus [2], 9%; in the series filed under Mus musculus [3], 15.6 nmol; in the series filed under Mus musculus [4], 91%; in the series filed under Mus musculus [5], 0%; with Mus musculus [8], 2.42 nmol. Further, the Activity in the series listed under Mus musculus [11] is reported as 29.8 nmol. The Stability result in the series on WIL2 [6] is given as “Stable”; in [7], “Unstable”; in series [9], “Stable”; in series [12], “Stable”. In the series on WIL2 [10], the outcome was Active.

Turning to `Nc1nc2c(ncn2[C@H]2C[C@H](CO)[C@@H](CO)O2)c(=S)[nH]1`, the Activity in the series listed under Mus musculus [1] is recorded as 94.8%; in the series filed under Mus musculus [2] it was 10%; in the series filed under Mus musculus [3], 29.1 nmol; in the series filed under Mus musculus [4], 90%; in the series listed under Mus musculus [5], 0%; with Mus musculus [8], 2.36 nmol. The Activity in the series filed under Mus musculus [11] is listed as 30.3 nmol. Besides, the Stability result in the series with WIL2 [6] is recorded as “Stable”; in [7] it was “Unstable”; in series [9] it was “Stable”; in series [12] it was “Stable”.

`Nc1nc2c(ncn2[C@@H]2C[C@H](O)[C@@H](CO)O2)c(=S)[nH]1`: the Activity in the series listed under Mus musculus [1] turned out to be 95.7%; in the series filed under Mus musculus [2], 40%; in the series filed under Mus musculus [3], 10.4 nmol; in the series filed under Mus musculus [4], 60%; in the series filed under Mus musculus [5], 2%; in the series on Mus musculus [8], 0.84 nmol. Further, the Activity in the series filed under Mus musculus [11] was determined as 6.4 nmol. Also, the Stability result with WIL2 [6] was “Stable”; in [7] it was “Unstable”; in series [9], “Stable”; in [12] it was “Stable”. Also, the outcome with WIL2 [10] was Active.
